Experimental data as given in ChEMBL document CHEMBL4393654, “Discovery and Early Clinical Development of an Inhibitor of 5-Lipoxygenase Activating Protein (AZD5718) for Treatment of Coronary Artery Disease” (J Med Chem, 2019).
pIC50: −log10 of the molar value. Blank lines part the entries; values can stand above or below the molecule they belong to. Calls of active or inactive are those of the source. The calls are words filed in the database; no cut-off is given here.

Experiments:
Homo sapiens [1] = species on record: Homo sapiens; assay: Selectivity ratio of compound effect on activity at COX1 in human whole blood to IC50 for FLAP in human whole blood
[2] = molecular target: T1, Prostaglandin G/H synthase 2 (Homo sapiens) (UniProt P35354); assay: Activity at COX2 in human whole blood assessed as effect on LPS-induced PGE2 production preincubated for 15 mins followed by LPS-stimulation and measured after overnight incubation by EIA; type: tissue-based
T1 sequence (whole entry): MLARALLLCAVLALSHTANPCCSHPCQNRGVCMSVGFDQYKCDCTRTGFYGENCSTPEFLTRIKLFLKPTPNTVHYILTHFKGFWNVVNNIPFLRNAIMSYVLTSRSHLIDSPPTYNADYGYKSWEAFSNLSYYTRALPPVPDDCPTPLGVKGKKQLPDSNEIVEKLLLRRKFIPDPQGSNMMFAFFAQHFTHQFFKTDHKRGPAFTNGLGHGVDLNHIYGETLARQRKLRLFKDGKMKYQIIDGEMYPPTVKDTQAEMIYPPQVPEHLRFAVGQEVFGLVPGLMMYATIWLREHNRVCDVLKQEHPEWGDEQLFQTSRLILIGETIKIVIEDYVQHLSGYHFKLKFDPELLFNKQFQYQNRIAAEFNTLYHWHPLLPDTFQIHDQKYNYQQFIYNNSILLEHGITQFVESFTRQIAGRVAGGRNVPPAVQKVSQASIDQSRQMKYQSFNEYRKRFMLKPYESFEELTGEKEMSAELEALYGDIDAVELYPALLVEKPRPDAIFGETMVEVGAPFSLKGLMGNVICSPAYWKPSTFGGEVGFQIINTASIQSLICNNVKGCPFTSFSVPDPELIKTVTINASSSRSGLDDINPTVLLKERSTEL

Homo sapiens [3] = species on record: Homo sapiens; assay: Selectivity ratio of compound effect on activity at COX2 in human whole blood to IC50 for FLAP in human whole blood
[4] = Clearance in rat at 1 umol/kg, iv; type: ADME; details: in vivo
[5] = Volume of distribution at steady state in Beagle dog at 1 umol/kg, iv; type: ADME, Canis lupus familiaris; details: in vivo, read-out: Vdss
THP-1 = assay: Cytotoxicity against human THP1 cells assessed as reduction in cell viability measured after 48 hrs by resazurin assay; type: cell-based; details: THP-1, 48 h
[6] = molecular target: T2, Arachidonate 5-lipoxygenase-activating protein (Homo sapiens, UniProt P20292); assay: Inhibition of [3H]MK0591 binding to human FLAP expressed in […] cell membranes measured after 60 to 80 mins by microbeta scintillation counting method
T2 sequence (P20292 whole entry): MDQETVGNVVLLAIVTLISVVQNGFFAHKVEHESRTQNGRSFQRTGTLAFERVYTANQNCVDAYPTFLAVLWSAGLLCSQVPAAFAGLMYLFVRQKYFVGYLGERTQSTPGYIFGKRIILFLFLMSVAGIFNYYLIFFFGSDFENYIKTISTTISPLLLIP

HepG2 = assay: Cytotoxicity against human HepG2 cells assessed as reduction in ATP depletion in presence of glucose/galactose; type: cell-based
[7] = molecular target: T3, Arachidonate 5-lipoxygenase-activating protein (Homo sapiens) (UniProt P20292); assay: Inhibition of FLAP in human whole blood assessed as reduction in calcium ionophore-stimulated LTB4 production preincubated for 4 hrs followed by calcium ionophore stimulation and measured after 20 mins by EIA; type: tissue-based
T3 sequence (whole entry): T2 sequence (P20292 whole entry)
How it was run: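 Fresh human whole blood was incubated with compound for 4 h, then stimulated with calcium ionophore, and LTB4 production was measured as the 5-LO pathway read-out. IC50 was also converted to a free value: IC50 × (Fu/100), where Fu = 100 − human plasma protein binding (%).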

[8] = Oral bioavailability in Beagle dog at 2 umol/kg; type: ADME, organism-based, Canis lupus familiaris; details: in vivo
[9] = Oral bioavailability in rat at 2 umol/kg; type: ADME, organism-based; details: in vivo
[10] = Volume of distribution at steady state in rat at 1 umol/kg, iv; type: ADME; details: in vivo, read-out: Vdss
[11] = Half life in Beagle dog at 1 umol/kg, iv; type: ADME, Canis lupus familiaris; details: in vivo
[12] = molecular target: Prostaglandin G/H synthase 1 (Homo sapiens) (UniProt P23219); assay: Activity at COX1 in human whole blood assessed as effect on […] production by EIA; type: tissue-based
Prostaglandin G/H synthase 1 (Homo sapiens), sequence (P23219 whole entry): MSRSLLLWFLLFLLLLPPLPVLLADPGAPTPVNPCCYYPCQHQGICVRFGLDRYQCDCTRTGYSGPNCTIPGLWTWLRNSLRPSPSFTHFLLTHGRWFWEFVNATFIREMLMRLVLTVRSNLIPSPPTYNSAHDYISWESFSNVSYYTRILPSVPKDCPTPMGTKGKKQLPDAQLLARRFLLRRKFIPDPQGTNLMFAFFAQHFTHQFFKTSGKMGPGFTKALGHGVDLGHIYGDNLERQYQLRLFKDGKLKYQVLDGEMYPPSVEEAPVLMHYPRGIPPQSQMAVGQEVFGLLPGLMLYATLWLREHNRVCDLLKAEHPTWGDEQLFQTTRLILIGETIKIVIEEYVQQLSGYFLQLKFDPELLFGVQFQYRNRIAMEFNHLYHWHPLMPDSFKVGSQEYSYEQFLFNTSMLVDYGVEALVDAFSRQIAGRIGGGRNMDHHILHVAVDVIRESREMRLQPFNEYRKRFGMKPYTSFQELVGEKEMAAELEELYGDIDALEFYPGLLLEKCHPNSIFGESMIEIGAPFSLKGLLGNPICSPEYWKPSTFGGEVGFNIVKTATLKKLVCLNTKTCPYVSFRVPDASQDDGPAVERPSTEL

Cytochrome P450 [13] = assay: Drug metabolism in human hepatocytes assessed as CYP450-mediated oxidation at 4 uM measured after 120 mins by LC-MS/MS analysis; type: ADME, cell-based, Hepatocyte; details: 2 h
[14] = Cardiotoxicity in conscious telemetered Beagle dog assessed as effect on arterial blood pressure at 0.5 to 30 mg/kg administered as single iv infusion for 2 hrs measured up to 48 hrs post dose by telemetry; type: toxicity, organism-based, Canis lupus familiaris; details: in vivo
How it was run: (§1)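 Conscious beagle dogs were given the compound by intravenous infusion. Infusion was set to reach a target plasma concentration 100-fold above the predicted free human Cmax at the therapeutic dose, and cardiovascular parameters were recorded.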

[15] = molecular target: Voltage-dependent T-type calcium channel subunit alpha-1H (Homo sapiens, UniProt O95180); assay: Inhibition of human Cav3.2 by Ion-work electrophysiology assay
Voltage-dependent T-type calcium channel subunit alpha-1H, sequence (O95180 whole entry): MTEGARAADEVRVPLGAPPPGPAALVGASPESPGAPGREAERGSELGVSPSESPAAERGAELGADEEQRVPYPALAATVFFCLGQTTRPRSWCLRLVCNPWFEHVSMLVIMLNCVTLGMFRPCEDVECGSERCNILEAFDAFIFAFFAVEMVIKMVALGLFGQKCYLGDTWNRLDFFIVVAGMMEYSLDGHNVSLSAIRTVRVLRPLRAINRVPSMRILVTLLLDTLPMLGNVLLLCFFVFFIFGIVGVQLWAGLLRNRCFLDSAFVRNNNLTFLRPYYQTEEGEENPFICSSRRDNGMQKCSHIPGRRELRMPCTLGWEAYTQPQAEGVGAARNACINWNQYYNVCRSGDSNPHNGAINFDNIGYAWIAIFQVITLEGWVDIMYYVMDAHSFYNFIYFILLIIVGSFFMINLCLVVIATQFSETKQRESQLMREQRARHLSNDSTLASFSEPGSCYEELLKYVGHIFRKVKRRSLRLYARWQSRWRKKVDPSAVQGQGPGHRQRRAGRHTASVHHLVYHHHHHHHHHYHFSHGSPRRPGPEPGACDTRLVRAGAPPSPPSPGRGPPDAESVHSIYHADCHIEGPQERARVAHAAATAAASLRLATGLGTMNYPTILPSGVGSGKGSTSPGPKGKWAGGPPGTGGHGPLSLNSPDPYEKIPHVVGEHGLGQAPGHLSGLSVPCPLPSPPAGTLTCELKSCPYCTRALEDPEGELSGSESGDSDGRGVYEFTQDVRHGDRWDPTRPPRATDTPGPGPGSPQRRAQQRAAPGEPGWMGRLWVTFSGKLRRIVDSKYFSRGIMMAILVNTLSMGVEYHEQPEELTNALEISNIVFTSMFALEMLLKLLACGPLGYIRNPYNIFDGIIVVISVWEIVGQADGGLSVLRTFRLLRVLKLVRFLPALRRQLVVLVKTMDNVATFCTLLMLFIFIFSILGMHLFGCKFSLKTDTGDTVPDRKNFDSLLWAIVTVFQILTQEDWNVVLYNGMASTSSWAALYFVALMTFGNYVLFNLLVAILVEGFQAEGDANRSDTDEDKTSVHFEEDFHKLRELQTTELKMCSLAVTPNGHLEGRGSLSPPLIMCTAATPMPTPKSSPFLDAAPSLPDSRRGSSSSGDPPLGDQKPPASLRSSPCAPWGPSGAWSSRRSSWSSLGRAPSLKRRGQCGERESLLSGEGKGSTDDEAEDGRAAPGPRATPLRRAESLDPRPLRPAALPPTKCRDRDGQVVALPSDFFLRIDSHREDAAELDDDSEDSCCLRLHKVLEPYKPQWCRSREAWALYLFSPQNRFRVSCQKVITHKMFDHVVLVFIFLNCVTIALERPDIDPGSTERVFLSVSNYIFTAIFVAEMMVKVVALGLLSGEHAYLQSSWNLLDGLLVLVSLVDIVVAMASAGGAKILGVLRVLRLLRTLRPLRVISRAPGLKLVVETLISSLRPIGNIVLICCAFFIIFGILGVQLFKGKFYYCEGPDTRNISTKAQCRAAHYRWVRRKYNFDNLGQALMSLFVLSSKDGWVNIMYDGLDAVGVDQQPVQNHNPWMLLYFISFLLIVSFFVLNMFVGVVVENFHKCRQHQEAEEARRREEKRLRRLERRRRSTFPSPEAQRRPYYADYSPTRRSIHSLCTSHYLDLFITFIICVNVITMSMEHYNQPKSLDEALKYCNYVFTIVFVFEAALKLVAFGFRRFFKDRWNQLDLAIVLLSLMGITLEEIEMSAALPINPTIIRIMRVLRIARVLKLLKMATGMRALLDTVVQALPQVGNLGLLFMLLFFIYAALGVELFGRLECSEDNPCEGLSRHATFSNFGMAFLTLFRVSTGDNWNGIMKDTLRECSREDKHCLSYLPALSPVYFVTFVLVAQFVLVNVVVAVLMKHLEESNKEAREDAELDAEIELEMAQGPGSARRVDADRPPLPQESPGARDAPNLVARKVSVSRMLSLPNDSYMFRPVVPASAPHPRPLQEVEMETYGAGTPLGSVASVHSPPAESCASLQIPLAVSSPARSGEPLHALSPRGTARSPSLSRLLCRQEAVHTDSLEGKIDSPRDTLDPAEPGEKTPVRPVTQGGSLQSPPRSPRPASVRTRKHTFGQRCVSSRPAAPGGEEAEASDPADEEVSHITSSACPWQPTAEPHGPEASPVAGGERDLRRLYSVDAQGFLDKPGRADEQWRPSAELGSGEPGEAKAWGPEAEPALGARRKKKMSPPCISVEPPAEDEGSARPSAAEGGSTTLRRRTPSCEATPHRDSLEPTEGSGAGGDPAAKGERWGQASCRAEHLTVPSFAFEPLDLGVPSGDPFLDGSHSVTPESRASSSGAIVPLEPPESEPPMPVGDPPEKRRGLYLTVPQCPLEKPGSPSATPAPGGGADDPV

Bile salt export pump = Bile salt export pump (Homo sapiens, UniProt O95342); assay: Inhibition of recombinant human BSEP expressed in baculovirus infected Sf21 insect cell vesicles assessed as reduction in NBD-taurocholate uptake by fluorescence assay; type: ADME
Bile salt export pump, sequence (O95342 whole entry): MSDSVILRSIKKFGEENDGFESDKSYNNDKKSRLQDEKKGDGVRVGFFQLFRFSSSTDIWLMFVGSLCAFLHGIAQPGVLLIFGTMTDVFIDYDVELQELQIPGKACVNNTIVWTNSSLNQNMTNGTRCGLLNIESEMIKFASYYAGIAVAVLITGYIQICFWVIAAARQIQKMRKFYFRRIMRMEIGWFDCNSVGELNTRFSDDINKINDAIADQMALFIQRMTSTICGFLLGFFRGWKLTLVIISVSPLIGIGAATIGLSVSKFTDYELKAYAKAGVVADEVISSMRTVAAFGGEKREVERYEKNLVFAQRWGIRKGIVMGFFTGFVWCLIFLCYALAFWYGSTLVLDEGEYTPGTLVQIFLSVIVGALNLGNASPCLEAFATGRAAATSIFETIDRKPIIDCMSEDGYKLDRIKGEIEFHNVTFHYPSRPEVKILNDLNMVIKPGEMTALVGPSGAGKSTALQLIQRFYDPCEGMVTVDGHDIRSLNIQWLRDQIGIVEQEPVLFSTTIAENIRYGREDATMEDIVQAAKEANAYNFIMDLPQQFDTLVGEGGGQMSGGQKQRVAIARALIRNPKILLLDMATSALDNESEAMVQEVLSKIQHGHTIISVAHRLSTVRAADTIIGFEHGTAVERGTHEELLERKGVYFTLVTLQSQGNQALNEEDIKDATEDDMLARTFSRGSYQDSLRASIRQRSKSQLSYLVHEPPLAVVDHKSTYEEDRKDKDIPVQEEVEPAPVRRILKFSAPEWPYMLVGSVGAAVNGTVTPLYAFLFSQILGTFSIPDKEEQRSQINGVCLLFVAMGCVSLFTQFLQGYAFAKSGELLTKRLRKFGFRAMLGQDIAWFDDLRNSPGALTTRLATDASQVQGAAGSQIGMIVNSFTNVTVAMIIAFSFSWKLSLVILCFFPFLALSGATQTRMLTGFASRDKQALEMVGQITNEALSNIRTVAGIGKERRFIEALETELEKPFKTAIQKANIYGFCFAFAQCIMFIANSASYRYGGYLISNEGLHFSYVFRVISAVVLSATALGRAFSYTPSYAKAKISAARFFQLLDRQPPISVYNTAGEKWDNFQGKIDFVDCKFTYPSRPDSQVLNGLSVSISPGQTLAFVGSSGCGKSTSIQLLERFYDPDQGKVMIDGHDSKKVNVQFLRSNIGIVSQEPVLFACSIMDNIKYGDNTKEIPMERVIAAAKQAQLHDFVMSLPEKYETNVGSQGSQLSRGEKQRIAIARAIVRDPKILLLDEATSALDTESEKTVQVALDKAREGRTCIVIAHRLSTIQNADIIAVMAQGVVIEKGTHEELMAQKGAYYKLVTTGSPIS

[16] = Half life in Beagle dog at 2 umol/kg, iv; type: ADME, Canis lupus familiaris; details: in vivo
[17] = Cardiotoxicity in conscious telemetered Beagle dog assessed as effect on heart rate at 0.5 to 30 mg/kg administered as single iv infusion for 2 hrs measured up to 48 hrs post dose by telemetry; type: toxicity, organism-based, Canis lupus familiaris; details: in vivo; how it was run: as §1
Cytochrome P450 [18] = assay: Drug metabolism in human hepatocytes assessed as CYP450-mediated phase-2 glucuronidation/oxidation at 4 uM measured after 120 mins by LC-MS/MS analysis; type: ADME, cell-based, Hepatocyte; details: 2 h
[19] = Clearance in Beagle dog at 2 umol/kg, iv; type: ADME, Canis lupus familiaris; details: in vivo
[20] = Cardiotoxicity in conscious telemetered Beagle dog assessed as effect on body temperature at 0.5 to 30 mg/kg administered as single iv infusion for 2 hrs measured up to 48 hrs post dose by telemetry; type: toxicity, organism-based, Canis lupus familiaris; details: in vivo; how it was run: as §1
[21] = Cardiotoxicity in conscious telemetered Beagle dog assessed as effect on lead 2 electrocardiogram at 0.5 to 30 mg/kg administered as single iv infusion for 2 hrs measured up to 48 hrs post dose by telemetry; type: toxicity, organism-based, Canis lupus familiaris; details: in vivo; how it was run: as §1
[22] = Cardiotoxicity in conscious telemetered Beagle dog; type: toxicity, Canis lupus familiaris
[23] = Half life in human at 60 to 1200 mg, po administered as single dose; type: ADME, organism-based; details: in vivo
[24] = Cardiotoxicity in rat assessed as effect on cardiac function measured up to 28 days during compound dosing; type: toxicity; details: in vivo, 672 h
[25] = Oral bioavailability in rat at 2.5 umol/kg; type: ADME, organism-based; details: in vivo
[26] = Cardiotoxicity in dog assessed as effect on cardiac function measured up to 28 days during compound dosing; type: toxicity, Canis lupus familiaris; details: in vivo, 672 h
[27] = Cardiotoxicity in rat assessed as effect on histopathological changes measured up to 28 days during compound dosing; type: toxicity; details: in vivo, 672 h
[28] = Oral bioavailability in Beagle dog at 4.2 umol/kg; type: ADME, organism-based, Canis lupus familiaris; details: in vivo
[29] = Oral bioavailability in rat at 2.8 umol/kg; type: ADME, organism-based; details: in vivo
[30] = Clearance in rat at 2 umol/kg, iv; type: ADME; details: in vivo
[31] = Half life in rat at 2 umol/kg, iv; type: ADME; details: in vivo
[32] = Volume of distribution at steady state in rat at 2 umol/kg, iv; type: ADME; details: in vivo, read-out: Vdss

Selectivity ratio (Homo sapiens [1]): > 100 | Activity [2]: inactive | Selectivity ratio (Homo sapiens [3]): > 100 | clearance [4]: 1.2 mL/min/kg | Vd [5]: 0.4 L/kg | pIC50 [6]: 8.24 | fIC50 [7]: 1.6 nM | bioavailability [8]: 65% | bioavailability [9]: 12% | Vd [10]: 0.18 L/kg | half-life [11]: 7 h | Activity [12]: inactive | Drug metabolism (Cytochrome P450 [13]): Metabolite_Detected
Compound: Cc1cc(-c2ccc(C(=O)[C@@H]3CCCC[C@H]3C(=O)Nc3cnn(C)c3C(=O)NOC(C)(C)C)cc2)[nH]n1
pIC50 (THP-1): < 3.60 | pIC50 (HepG2): < 3.60

pIC50 [15]: < 4.49 | half-life [16]: 2.1 h | clearance [4]: 36 mL/min/kg | Drug metabolism (Cytochrome P450 [18]): Metabolite_Detected | clearance [19]: 7.6 mL/min/kg | half-life [23]: 12 h | bioavailability [8]: 65% | bioavailability [25]: 14% | Vd [10]: 1.1 L/kg
Compound: Cc1cc(-c2ccc(C(=O)[C@@H]3CCCC[C@H]3C(=O)Nc3cnn4c3C(=O)NCC4)cc2)[nH]n1
Activity [14]: Non-Toxic | pIC50 (Bile salt export pump): 3.47 to 4.13 | Activity [17]: Non-Toxic | Activity [20]: Non-Toxic | Activity [21]: Non-Toxic | Activity [22]: Non-Toxic | Activity [24]: Non-Toxic | Activity [26]: Non-Toxic | Activity [27]: Non-Toxic

bioavailability [28]: 65% | pIC50 [15]: < 4.49 | bioavailability [29]: 14% | half-life [16]: 6.8 h | clearance [30]: 10 mL/min/kg | clearance [19]: 2.5 mL/min/kg | half-life [31]: 2.9 h | Vd [32]: 1.3 L/kg
Compound: Cc1cc(-c2ccc(C(=O)[C@@H]3CCCC[C@H]3C(=O)Nc3cnn(C)c3S(N)(=O)=O)cc2)[nH]n1
